Experimental data pooled from the literature.
Lines come from different studies, so protocols differ.

SMILES | species | matrix | route | dose | notes | Tmax
COC1=CC(c2ccc[nH]2)=N/C1=C\c1[nH]c(Cc2ccc(OC(F)(F)F)cc2)cc1Cc1ccc(OC(F)(F)F)cc1 | male CD-1 mouse | liver | oral | 40 mg/kg | single dose | 240 min
OCc1ccc(-c2nn(Cc3ccccc3)c3ccccc23)o1 | male CD-1 mouse | plasma | intraperitoneal | 30 mg/kg | – | 15 min
Cc1[nH]c(C)c(S(=O)(=O)Nc2ccc(C(F)(F)F)c(Cl)c2)c1C(=O)N1CCC(F)(F)C1 | male CD-1 mouse | brain | intraperitoneal | 40 mg/kg | – | 60 min
NCc1ccc(-c2nn(Cc3ccncc3)c3ccccc23)o1 | male CD-1 mouse | plasma | intraperitoneal | 30 mg/kg | – | 19.8 min
Cc1ccc2c(c1)C(=O)[C@]1(O)CCN(c3ccc4nc(C)ccc4c3)C1=N2.Cl | mouse | brain | subcutaneous | 5 mg/kg | – | ≤ 10 min
Cc1nc2ccc(OCc3ccc(C(F)(F)F)cc3)cc2[nH]1 | male BALB/c mouse | plasma | oral | 10 mg/kg | – | 15 min
FC(F)(F)CN1CC(n2cc(Oc3ccn4nc(Cl)cc4n3)cn2)C1 | FVB mouse | blood | oral | – | single dose | 30 min
COc1cc(C2C3=C(COC3=O)N(CCO)c3cc4c(cc32)CCC4)cc(OC)c1OC (stereo not drawn) | female C57BL/6 mouse | plasma | intraperitoneal | 50 mg/kg | – | 60 min
COc1ccc(C[C@H](NC(=O)[C@H](C)NC(=O)CN2CCOCC2)C(=O)N[C@@H](Cc2ccccc2)C(=O)C2(C)CO2)cc1 (stereo in doubt) | mouse | plasma | oral | 20 mg/kg | single dose | 18 min
NCc1ccc(-c2nn(Cc3ccccc3)c3ccccc23)o1 | male CD-1 mouse | plasma | oral | 10 mg/kg | – | 30 min
CN(C)C(=O)c1cc2cnc(Nc3ccc(-c4ccc5c(=O)cc(N6CCOCC6)oc5c4)cc3)nc2n1C1CCCC1.Cl | BALB/c mouse | plasma | intravenous | 2 mg/kg | – | 6 min
CC[C@H](C)[C@H](NC(=O)[C@H](CCC(=O)O)NC(=O)[C@H](CO)NC(=O)[C@@H](NC(=O)[C@@H](N)CO)C(C)C)C(=O)N[C@@H](CCC(N)=O)C(=O)N[C@@H](CC(C)C)C(=O)N[C@@H](CCSC)C(=O)N[C@@H](Cc1cnc[nH]1)C(=O)N[C@@H](CC(N)=O)C(=O)N[C@@H](CC(C)C)C(=O)NCC(=O)N[C@@H](CCCCN)C(=O)N[C@@H](Cc1cnc[nH]1)C(=O)N[C@@H](CC(C)C)C(=O)N[C@@H](CC(N)=O)C(=O)N[C@@H](CO)C(=O)N[C@@H](CCSC)C(=O)N[C@@H](CCC(=O)O)C(=O)N[C@@H](CCCNC(=N)N)C(=O)N[C@H](C(=O)N[C@@H](CCC(=O)O)C(=O)N[C@@H](Cc1c[nH]c2ccccc12)C(=O)N[C@@H](CC(C)C)C(=O)N[C@@H](CCCNC(=N)N)C(=O)N[C@@H](CCCCN)C(=O)N[C@@H](CCCCN)C(=O)N[C@@H](CC(C)C)C(=O)N[C@@H](CCC(N)=O)C(=O)N[C@@H](CC(=O)O)C(=O)N[C@H](C(=O)N[C@@H](Cc1cnc[nH]1)C(=O)N[C@@H](CC(N)=O)C(=O)N[C@@H](Cc1ccccc1)C(N)=O)C(C)C)C(C)C | female CD-1 mouse | serum | intravenous | 10 nmol/kg | – | 1.8 min
COCC(=O)N1CCc2[nH]c3c(Cl)c(Cl)ccc3c2[C@@H]1C | C57BL/6 mouse | blood | oral | 20 mg/kg | – | 25 min
COC1=CC(c2ccc[nH]2)=N/C1=C\c1cc(Cc2ccc(OC(F)(F)F)cc2)c(C)[nH]1.Cl | male CD-1 mouse | plasma | oral | 40 mg/kg | single dose | 1440 min
Cc1ccc(OCC(=O)N[C@@H](Cc2c[nH]c3ccccc23)C(=O)OC(C)C)cc1 | male Sprague-Dawley mouse | plasma | intravenous | 10 mg/kg | – | 48 min
